ChEMBL document CHEMBL5321283, “Structure-Activity Relationships of the Antimicrobial Peptide Natural Product Apidaecin” (J Med Chem, 2023)
Converted amounts (≈) assume the structure as drawn. The source made the active and inactive calls. The calls are words filed in the database; no cut-off is given here. *1 amine or outer side, *2 acyl side, *3 side chain or, on linkers, in order; H or OH if unused. Where a SMILES comes first, the peptide text is derived from it. [ ]: non-standard residue; d: D form. The star is where a group is joined. Orn(α-tetramethylguanidino) = CN(C)C(=N[C@@H](CCCN)C(=O)*)N(C)C; X1 = N=C(N)NCCC[C@H](NC(=S)[C@@H]1CCCN1[*:1])C(=O)[*:2]; X3 = O=C([C@@H]1CCCN1C(=S)[C@@H]1CCCN1[*:1])[*:2]; Phe(4-F) = N[C@@H](Cc1ccc(F)cc1)C(=O)O; Arg(Me) = CNC(=N)NCCC[C@H](N)C(=O)O; Hyp = O=C(O)[C@@H]1C[C@@H](O)CN1; Cha = N[C@@H](CC1CCCCC1)C(=O)O; NMeL = CN[C@@H](CC(C)C)C(=O)O

What was measured:
Escherichia coli [1] = assay: Antibacterial activity against Escherichia coli BL21 assessed as bacterial growth inhibition by broth microdilution assay; assay type: functional
Escherichia coli [2] = assay: Potency index, ratio of Api-137 MIC to test compound MIC for antibacterial activity against Escherichia coli BL21 assessed as bacterial growth inhibition by broth microdilution assay; assay type: functional
Escherichia coli [3] = assay: Antibacterial activity against Escherichia coli BL21 harboring sbmA mutant assessed as bacterial growth inhibition by broth microdilution assay; assay type: functional
Escherichia coli [4] = assay: Antibacterial activity against Escherichia coli BL21 harboring RF2 (R262C) mutant assessed as bacterial growth inhibition by broth microdilution assay; assay type: functional
Escherichia coli [5] = assay: Antibacterial activity against Escherichia coli BL21 harboring RF2 (Q280L) mutant assessed as bacterial growth inhibition by broth microdilution assay; assay type: functional
[6] = Stability in human plasma assessed as parent compound remaining measured after 2 hrs; assay type: ADME, cell-free; conditions: read-out: Stability
Escherichia coli [7] = assay: Induction of stop-codon readthrough in Escherichia coli BL21 carrying pRXG (UGA) reporter incubated for 18 hrs by imaging analysis; assay type: functional
Procedure, shortened: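 Lawn spread on M9 agar with 0.2 mM IPTG and kanamycin, then dried. 2 μL drops of 0.2 mM peptide applied; 1 μL chloramphenicol (1 mg/mL) as negative control. ~18 h, 37 °C; RFP (Cy3) and GFP (Cy2) imaged.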

| Structure (SMILES) | MIC (Escherichia coli [1]) [µM] | Ratio (Escherichia coli [2]) | MIC (Escherichia coli [3]) [µM] | MIC (Escherichia coli [4]) [µM] | MIC (Escherichia coli [5]) [µM] | remaining at 2 h [6] [%] | Activity (Escherichia coli [7]) |
| --- | --- | --- | --- | --- | --- | --- | --- |
| CC[C@H](C)[C@H](NC(=O)[C@H](Cc1ccc(O)cc1)NC(=O)[C@@H](NC(=O)[C@@H]1CCCN1C(=O)[C@H](CCCNC(=N)N)NC(=O)[C@H](CC(N)=O)NC(=O)[C@H](CC(N)=O)NC(=O)[C@H](CCCN)N=C(N(C)C)N(C)C)C(C)C)C(=O)N1CCC[C@H]1C(=O)N[C@@H](CCCNC(=N)N)C(=O)N1CCC[C@H]1C(=O)N[C@@H](CCCNC(=N)N)C(=O)N1CCC[C@H]1C(=O)N1CCC[C@H]1C(=O)N[C@@H](Cc1c[nH]cn1)C(=O)N1CCC[C@H]1C(=O)N[C@@H](CCCNC(=N)N)C(=O)N[C@@H](CC(C)C)C(=O)O ({Orn(α-tetramethylguanidino)}-NNRPVYIPRPRPPHPRL-OH) | 0.16 (≈ 0.367 µg/mL) | 1 | > 25 | > 25 | > 25 | ~80 |  |
| CC[C@H](C)[C@H](NC(=O)[C@H](Cc1ccc(O)cc1)NC(=O)[C@@H](NC(=O)[C@@H]1CCCN1C(=O)[C@H](CCCNC(=N)N)NC(=O)[C@H](CC(N)=O)NC(=O)[C@H](CC(N)=O)NC(=O)[C@H](CCCN)N=C(N(C)C)N(C)C)C(C)C)C(=O)N1CCC[C@H]1C(=O)N[C@@H](CCCNC(=N)N)C(=O)N1CCC[C@H]1C(=O)N[C@@H](CCCNC(=N)N)C(=O)N1CCC[C@H]1C(=O)N1CCC[C@H]1C(=O)N[C@@H](Cc1c[nH]cn1)C(=O)N1CCC[C@H]1C(=O)N[C@@H](CCCNC(=N)N)C(=O)N(C)[C@@H](CC(C)C)C(=O)O ({Orn(α-tetramethylguanidino)}-NNRPVYIPRPRPPHPR[NMeL]-OH) |  |  | > 25 | > 25 |  | ~80 | Active |
| CC[C@H](C)[C@H](NC(=O)[C@H](Cc1ccc(O)cc1)NC(=O)[C@@H](NC(=O)[C@@H]1CCCN1C(=O)[C@H](CCCNC(=N)N)NC(=O)[C@H](CC(N)=O)NC(=O)[C@H](CC(N)=O)NC(=O)[C@H](CCCN)N=C(N(C)C)N(C)C)C(C)C)C(=O)N1CCC[C@H]1C(=O)N[C@@H](CCCNC(=N)N)C(=O)N1CCC[C@H]1C(=O)N[C@@H](CCCNC(=N)N)C(=O)N1CCC[C@H]1C(=O)N1CCC[C@H]1C(=O)N[C@@H](Cc1c[nH]cn1)C(=O)N1CCC[C@H]1C(=O)N[C@@H](CCCNC(=N)NC)C(=O)N[C@@H](CC(C)C)C(=O)O ({Orn(α-tetramethylguanidino)}-NNRPVYIPRPRPPHP[Arg(Me)]L-OH) | 0.3 (≈ 0.692 µg/mL) | 1 | > 25 | > 25 | 25 (≈ 57.6 µg/mL) |  | Active |
| CC[C@H](C)[C@H](NC(=O)[C@H](Cc1ccc(O)cc1)NC(=O)[C@@H](NC(=O)[C@@H]1CCCN1C(=O)[C@H](CCCNC(=N)N)NC(=O)[C@H](CC(N)=O)NC(=O)[C@H](CC(N)=O)NC(=O)[C@H](CCCN)N=C(N(C)C)N(C)C)C(C)C)C(=O)N1CCC[C@H]1C(=O)N[C@@H](CCCNC(=N)N)C(=O)N1CCC[C@H]1C(=O)N[C@@H](CCCNC(=N)N)C(=O)N1C[C@H](O)C[C@H]1C(=O)N1CCC[C@H]1C(=O)N[C@@H](Cc1c[nH]cn1)C(=O)N1CCC[C@H]1C(=O)N[C@@H](CCCNC(=N)N)C(=O)N[C@@H](CC(C)C)C(=O)O ({Orn(α-tetramethylguanidino)}-NNRPVYIPRPR[Hyp]PHPRL-OH) | 0.16 (≈ 0.369 µg/mL) | 2 |  |  |  |  |  |
| CC[C@H](C)[C@H](NC(=O)[C@H](Cc1ccc(O)cc1)NC(=O)[C@@H](NC(=O)[C@@H]1CCCN1C(=O)[C@H](CCCNC(=N)N)NC(=O)[C@H](CC(N)=O)NC(=O)[C@H](CC(N)=O)NC(=O)[C@H](CCCN)N=C(N(C)C)N(C)C)C(C)C)C(=O)N1CCC[C@H]1C(=O)N[C@@H](CCCNC(=N)N)C(=O)N1CCC[C@H]1C(=O)N[C@@H](CCCNC(=N)N)C(=O)N1CCC[C@H]1C(=S)N1CCC[C@H]1C(=O)N[C@@H](Cc1c[nH]cn1)C(=O)N1CCC[C@H]1C(=O)N[C@@H](CCCNC(=N)N)C(=O)N[C@@H](CC(C)C)C(=O)O ({Orn(α-tetramethylguanidino)}-NNRPVYIPRPR[X3]HPRL-OH) | 0.62 (≈ 1.43 µg/mL) | 4 |  |  |  |  |  |
| CC[C@H](C)[C@H](NC(=O)[C@H](Cc1ccc(O)cc1)NC(=O)[C@@H](NC(=O)[C@@H]1CCCN1C(=O)[C@H](CCCNC(=N)N)NC(=O)[C@H](CC(N)=O)NC(=O)[C@H](CC(N)=O)NC(=O)[C@H](CCCN)N=C(N(C)C)N(C)C)C(C)C)C(=O)N1CCC[C@H]1C(=O)N[C@@H](CCCNC(=N)N)C(=O)N1C[C@H](O)C[C@H]1C(=O)N[C@@H](CCCNC(=N)N)C(=O)N1CCC[C@H]1C(=O)N1CCC[C@H]1C(=O)N[C@@H](Cc1c[nH]cn1)C(=O)N1CCC[C@H]1C(=O)N[C@@H](CCCNC(=N)N)C(=O)N[C@@H](CC(C)C)C(=O)O ({Orn(α-tetramethylguanidino)}-NNRPVYIPR[Hyp]RPPHPRL-OH) | 1.2 (≈ 2.77 µg/mL) | 4 |  |  |  |  |  |
| CC[C@H](C)[C@H](NC(=O)[C@H](Cc1ccc(O)cc1)NC(=O)[C@@H](NC(=O)[C@@H]1CCCN1C(=O)[C@H](CCCNC(=N)N)NC(=O)[C@H](CC(N)=O)NC(=O)[C@H](CC(N)=O)NC(=O)[C@H](CCCN)N=C(N(C)C)N(C)C)C(C)C)C(=O)N1CCC[C@H]1C(=O)N[C@@H](CCCNC(=N)N)C(=O)N1CCC[C@H]1C(=S)N[C@@H](CCCNC(=N)N)C(=O)N1CCC[C@H]1C(=O)N1CCC[C@H]1C(=O)N[C@@H](Cc1c[nH]cn1)C(=O)N1CCC[C@H]1C(=O)N[C@@H](CCCNC(=N)N)C(=O)N[C@@H](CC(C)C)C(=O)O ({Orn(α-tetramethylguanidino)}-NNRPVYIPR[X1]PPHPRL-OH) | 0.62 (≈ 1.43 µg/mL) | 4 |  |  |  |  |  |
| CC[C@H](C)[C@H](NC(=O)[C@H](Cc1ccc(O)cc1)NC(=O)[C@@H](NC(=O)[C@@H]1CCCN1C(=O)[C@H](CCCNC(=N)N)NC(=O)[C@H](CC(N)=O)NC(=O)[C@H](CC(N)=O)NC(=O)[C@H](CCCN)N=C(N(C)C)N(C)C)C(C)C)C(=O)N1C[C@H](O)C[C@H]1C(=O)N[C@@H](CCCNC(=N)N)C(=O)N1CCC[C@H]1C(=O)N[C@@H](CCCNC(=N)N)C(=O)N1CCC[C@H]1C(=O)N1CCC[C@H]1C(=O)N[C@@H](Cc1c[nH]cn1)C(=O)N1CCC[C@H]1C(=O)N[C@@H](CCCNC(=N)N)C(=O)N[C@@H](CC(C)C)C(=O)O ({Orn(α-tetramethylguanidino)}-NNRPVYI[Hyp]RPRPPHPRL-OH) | 0.08 (≈ 0.185 µg/mL) | 1 |  |  |  |  |  |
| CC[C@H](C)[C@H](NC(=O)[C@H](CC1CCCCC1)NC(=O)[C@@H](NC(=O)[C@@H]1CCCN1C(=O)[C@H](CCCNC(=N)N)NC(=O)[C@H](CC(N)=O)NC(=O)[C@H](CC(N)=O)NC(=O)[C@H](CCCN)N=C(N(C)C)N(C)C)C(C)C)C(=O)N1CCC[C@H]1C(=O)N[C@@H](CCCNC(=N)N)C(=O)N1CCC[C@H]1C(=O)N[C@@H](CCCNC(=N)N)C(=O)N1CCC[C@H]1C(=O)N1CCC[C@H]1C(=O)N[C@@H](Cc1c[nH]cn1)C(=O)N1CCC[C@H]1C(=O)N[C@@H](CCCNC(=N)N)C(=O)N[C@@H](CC(C)C)C(=O)O ({Orn(α-tetramethylguanidino)}-NNRPV[Cha]IPRPRPPHPRL-OH) | 0.75 (≈ 1.71 µg/mL) | 2 |  |  |  |  |  |
| CC[C@H](C)[C@H](NC(=O)[C@H](Cc1ccc(F)cc1)NC(=O)[C@@H](NC(=O)[C@@H]1CCCN1C(=O)[C@H](CCCNC(=N)N)NC(=O)[C@H](CC(N)=O)NC(=O)[C@H](CC(N)=O)NC(=O)[C@H](CCCN)N=C(N(C)C)N(C)C)C(C)C)C(=O)N1CCC[C@H]1C(=O)N[C@@H](CCCNC(=N)N)C(=O)N1CCC[C@H]1C(=O)N[C@@H](CCCNC(=N)N)C(=O)N1CCC[C@H]1C(=O)N1CCC[C@H]1C(=O)N[C@@H](Cc1c[nH]cn1)C(=O)N1CCC[C@H]1C(=O)N[C@@H](CCCNC(=N)N)C(=O)N[C@@H](CC(C)C)C(=O)O ({Orn(α-tetramethylguanidino)}-NNRPV[Phe(4-F)]IPRPRPPHPRL-OH) | 0.35 (≈ 0.803 µg/mL) | 1 |  |  |  |  |  |
| CC[C@H](C)[C@H](NC(=O)[C@H](Cc1ccc(O)cc1)NC(=O)[C@@H](NC(=O)[C@@H]1C[C@@H](O)CN1C(=O)[C@H](CCCNC(=N)N)NC(=O)[C@H](CC(N)=O)NC(=O)[C@H](CC(N)=O)NC(=O)[C@H](CCCN)N=C(N(C)C)N(C)C)C(C)C)C(=O)N1CCC[C@H]1C(=O)N[C@@H](CCCNC(=N)N)C(=O)N1CCC[C@H]1C(=O)N[C@@H](CCCNC(=N)N)C(=O)N1CCC[C@H]1C(=O)N1CCC[C@H]1C(=O)N[C@@H](Cc1c[nH]cn1)C(=O)N1CCC[C@H]1C(=O)N[C@@H](CCCNC(=N)N)C(=O)N[C@@H](CC(C)C)C(=O)O ({Orn(α-tetramethylguanidino)}-NNR[Hyp]VYIPRPRPPHPRL-OH) | 0.08 (≈ 0.185 µg/mL) | 1 |  |  |  |  |  |
| CC[C@H](C)[C@H](NC(=O)[C@H](Cc1ccc(F)cc1)NC(=O)[C@@H](NC(=O)[C@@H]1C[C@@H](O)CN1C(=O)[C@H](CCCNC(=N)N)NC(=O)[C@H](CC(N)=O)NC(=O)[C@H](CC(N)=O)NC(=O)[C@H](CCCN)N=C(N(C)C)N(C)C)C(C)C)C(=O)N1CCC[C@H]1C(=O)N[C@@H](CCCNC(=N)N)C(=O)N1CCC[C@H]1C(=O)N[C@@H](CCCNC(=N)N)C(=O)N1CCC[C@H]1C(=O)N1CCC[C@H]1C(=O)N[C@@H](Cc1c[nH]cn1)C(=O)N1CCC[C@H]1C(=O)N[C@@H](CCCNC(=N)NC)C(=O)N(C)[C@@H](CC(C)C)C(=O)O ({Orn(α-tetramethylguanidino)}-NNR[Hyp]V[Phe(4-F)]IPRPRPPHP[Arg(Me)][NMeL]-OH) |  |  | > 25 | 6.2 (≈ 14.5 µg/mL) |  | ~80 | Active |
